Data: ChEMBL document CHEMBL5058577, “EUbOPEN Chemogenomics Library 2 (Multiplex)” (2022)

Tested on: HEK-293T
Assay: Multiplex assay against HEK293T
Format: toxicity, cell-based
Conditions: human
Outline: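 Compound was added to live cells that had been stained at seeding with Hoechst33342, BioTracker Green Microtubule Cytoskeleton Dye, MitoTracker Red and Annexin V Alexa Fluor 680, and imaging followed on a CQ1 microscope at 37°C and 5% CO2. CellPathfinder machine-learning gating divided cells into Hoechst high-intensity objects or normal cells, normal cells into healthy, pyknosed or fragmented nuclei, and pyknosed cells into mitotic or apoptotic. Tubulin, mitochondrial-mass and membrane-permeability phenotypes are per cents of healthy-nucleus cells.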

[1] = 12 h, 1 µM, compound concentration 1 uM, replicate 1
[2] = 12 h, 1 µM, compound concentration 1 uM, replicate 2
[3] = 12 h, 10 µM, compound concentration 10 uM, replicate 1
[4] = 12 h, 10 µM, compound concentration 10 uM, replicate 2
[5] = 24 h, 1 µM, compound concentration 1 uM, replicate 1
[6] = 24 h, 1 µM, compound concentration 1 uM, replicate 2
[7] = 24 h, 10 µM, compound concentration 10 uM, replicate 1
[8] = 24 h, 10 µM, compound concentration 10 uM, replicate 2
[9] = 48 h, 1 µM, compound concentration 1 uM, replicate 1
[10] = 48 h, 1 µM, compound concentration 1 uM, replicate 2
[11] = 48 h, 10 µM, compound concentration 10 uM, replicate 1
[12] = 48 h, 10 µM, compound concentration 10 uM, replicate 2

Cl.N=C(N)NC(=O)Cc1c(Cl)cccc1Cl [GUANFACINE HYDROCHLORIDE]
Population Apoptotic (%) [1]: 29%
Population Fragmented Nuclei (%) [1]: 3%
Population Healthy Nuclei (%) [1]: 84%
Population Hoechst High Intensity Objects (%) [1]: 7%
Population Membrane Permeable-Phenotype (%) [1]: 0%
Population Mitochondria Different-Phenotype (%) [1]: 46%
Population Mitotic Cells (%) [1]: 70%
Population Normal (%) [1]: 92%
Population Pyknosed Nuclei (%) [1]: 11%
Population Tubulin-Different-Phenotype (%) [1]: 31%
Total Cell Count [1]: 384
Population Apoptotic (%) [2]: 47%
Population Fragmented Nuclei (%) [2]: 5%
Population Healthy Nuclei (%) [2]: 76%
Population Hoechst High Intensity Objects (%) [2]: 12%
Population Mitochondria Different-Phenotype (%) [2]: 67%
Population Mitotic Cells (%) [2]: 52%
Population Normal (%) [2]: 87%
Population Pyknosed Nuclei (%) [2]: 17%
Total Cell Count [2]: 289
Population Apoptotic (%) [3]: 52%
Population Fragmented Nuclei (%) [3]: 12%
Population Healthy Nuclei (%) [3]: 67%
Population Hoechst High Intensity Objects (%) [3]: 7%
Population Membrane Permeable-Phenotype (%) [3]: 0%
Population Mitochondria Different-Phenotype (%) [3]: 61%
Population Mitotic Cells (%) [3]: 47%
Population Normal (%) [3]: 92%
Population Pyknosed Nuclei (%) [3]: 20%
Population Tubulin-Different-Phenotype (%) [3]: 43%
Total Cell Count [3]: 296
Population Apoptotic (%) [4]: 34%
Population Fragmented Nuclei (%) [4]: 8%
Population Healthy Nuclei (%) [4]: 77%
Population Hoechst High Intensity Objects (%) [4]: 10%
Population Mitochondria Different-Phenotype (%) [4]: 69%
Population Mitotic Cells (%) [4]: 65%
Population Normal (%) [4]: 89%
Population Pyknosed Nuclei (%) [4]: 14%
Population Tubulin-Different-Phenotype (%) [4]: 38%
Total Cell Count [4]: 365
Population Apoptotic (%) [5]: 36%
Population Fragmented Nuclei (%) [5]: 8%
Population Healthy Nuclei (%) [5]: 80%
Population Hoechst High Intensity Objects (%) [5]: 4%
Population Membrane Permeable-Phenotype (%) [5]: 0%
Population Mitochondria Different-Phenotype (%) [5]: 27%
Population Mitotic Cells (%) [5]: 63%
Population Normal (%) [5]: 95%
Population Pyknosed Nuclei (%) [5]: 11%
Population Tubulin-Different-Phenotype (%) [5]: 21%
Total Cell Count [5]: 493
Population Apoptotic (%) [6]: 50%
Population Fragmented Nuclei (%) [6]: 4%
Population Healthy Nuclei (%) [6]: 83%
Population Hoechst High Intensity Objects (%) [6]: 10%
Population Mitochondria Different-Phenotype (%) [6]: 42%
Population Mitotic Cells (%) [6]: 50%
Population Normal (%) [6]: 89%
Population Tubulin-Different-Phenotype (%) [6]: 19%
Total Cell Count [6]: 344
Population Apoptotic (%) [7]: 46%
Population Fragmented Nuclei (%) [7]: 11%
Population Healthy Nuclei (%) [7]: 75%
Population Hoechst High Intensity Objects (%) [7]: 7%
Population Membrane Permeable-Phenotype (%) [7]: 0%
Population Mitochondria Different-Phenotype (%) [7]: 48%
Population Mitotic Cells (%) [7]: 53%
Population Normal (%) [7]: 92%
Population Pyknosed Nuclei (%) [7]: 12%
Population Tubulin-Different-Phenotype (%) [7]: 39%
Total Cell Count [7]: 343
Population Apoptotic (%) [8]: 36%
Population Fragmented Nuclei (%) [8]: 6%
Population Healthy Nuclei (%) [8]: 83%
Population Hoechst High Intensity Objects (%) [8]: 9%
Population Mitochondria Different-Phenotype (%) [8]: 50%
Population Mitotic Cells (%) [8]: 63%
Population Normal (%) [8]: 90%
Population Pyknosed Nuclei (%) [8]: 10%
Population Tubulin-Different-Phenotype (%) [8]: 27%
Total Cell Count [8]: 454
Population Apoptotic (%) [9]: 15%
Population Fragmented Nuclei (%) [9]: 15%
Population Healthy Nuclei (%) [9]: 78%
Population Hoechst High Intensity Objects (%) [9]: 2%
Population Membrane Permeable-Phenotype (%) [9]: 1%
Population Mitochondria Different-Phenotype (%) [9]: 22%
Population Mitotic Cells (%) [9]: 84%
Population Normal (%) [9]: 97%
Population Pyknosed Nuclei (%) [9]: 6%
Population Tubulin-Different-Phenotype (%) [9]: 21%
Total Cell Count [9]: 680
Population Apoptotic (%) [10]: 34%
Population Fragmented Nuclei (%) [10]: 10%
Population Healthy Nuclei (%) [10]: 79%
Population Hoechst High Intensity Objects (%) [10]: 7%
Population Membrane Permeable-Phenotype (%) [10]: 0%
Population Mitochondria Different-Phenotype (%) [10]: 32%
Population Mitotic Cells (%) [10]: 65%
Population Normal (%) [10]: 92%
Population Pyknosed Nuclei (%) [10]: 9%
Population Tubulin-Different-Phenotype (%) [10]: 14%
Total Cell Count [10]: 560
Population Apoptotic (%) [11]: 47%
Population Fragmented Nuclei (%) [11]: 17%
Population Healthy Nuclei (%) [11]: 73%
Population Hoechst High Intensity Objects (%) [11]: 6%
Population Membrane Permeable-Phenotype (%) [11]: 0%
Population Mitochondria Different-Phenotype (%) [11]: 31%
Population Mitotic Cells (%) [11]: 52%
Population Normal (%) [11]: 93%
Population Pyknosed Nuclei (%) [11]: 9%
Population Tubulin-Different-Phenotype (%) [11]: 14%
Total Cell Count [11]: 421
Population Apoptotic (%) [12]: 50%
Population Fragmented Nuclei (%) [12]: 12%
Population Healthy Nuclei (%) [12]: 80%
Population Hoechst High Intensity Objects (%) [12]: 10%
Population Mitochondria Different-Phenotype (%) [12]: 33%
Population Mitotic Cells (%) [12]: 50%
Population Normal (%) [12]: 89%
Population Pyknosed Nuclei (%) [12]: 6%
Population Tubulin-Different-Phenotype (%) [12]: 20%
Total Cell Count [12]: 612
